Results on 16 compounds are retold here after ChEMBL document CHEMBL4400551, “Discovery and lead optimisation of a potent, selective and orally bioavailable RARβ agonist for the potential treatment of nerve injury” (Bioorg Med Chem Lett, 2019).

Structures are written as SMILES. Active and inactive are the calls of the source. No cut-off for these calls is given here.

For one data set, the species on record is Mus musculus. The data set is described as follows: Selectivity ratio of EC50 for GAL4-fused mouse RARalpha LBD expressed in COS-7 cells to EC50 for GAL4-fused mouse RARbeta-LBD expressed in COS-7 cells. Type of data set: cell-based.
The nature of data set [1]: Fraction absorbed in Sprague-Dawley rat at 1 to 10 mg/kg, po by LC-MS/MS analysis. Type of data set: ADME, organism-based. Particulars: in vivo, read-out: Fabs. An outline of the steps: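 Rats: oral doses of 1, 3 and 10 mg/kg in 8% ethanol/92% PEG-400; iv reference 0.5 mg/kg in 4% DMSO, 38% PEG-400, 58% (0.9%) NaCl. Fraction absorbed is the mean over the three oral doses relative to the iv dose.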

A further data set has as its system HepG2. The data set is described as follows: Cytotoxicity against human HepG2 cells at 50 uM. Particulars: hepg2, 50 µM. Format: cell-based. An outline of the steps: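 HepG2 cell toxicity assay; highest concentration tested 50 μM.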
For data set [2], the target named is Voltage-gated inwardly rectifying potassium channel KCNH2 (Homo sapiens, UniProt Q12809). The data set is described as follows: Displacement of [3H]astemizole from human ERG at 10 uM. An outline of the steps:
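HERG channel binding assay at 10 μM.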

Data set [3] in a line: Genotoxicity in Salmonella typhimurium TA98 at 100 uM by Ames test. Format: toxicity. To be noted: salmonella enterica subsp. enterica serovar typhimurium. In outline:
(§1)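 Ames test in three bacterial strains.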
In general terms: The Ames test uses bacterial strains that need an amino acid and regain growth without it when mutated back.

The test system of data set [4] is Rattus norvegicus. The data set is described as follows: Neuroprotective activity in avulsed rat model assessed as reduction in latency for time taken to sense and remove the tape from the paw of the lesioned forelimbs at 3 mg/kg, po administered every other day for 4 weeks. Type of data set: functional, organism-based. In outline: (§2)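 Rats with avulsion injury given 3 mg/kg orally three times a week, every other day; sensory and locomotor function assessed. Mean of n = 8; two-way repeated-measures ANOVA with Tukey's post-hoc test.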

A further data set deals with CHO-MG. The data set can be described thus: Agonist activity at RARbeta in CHO-MG cells assessed as increase in neurite length after 24 hrs by immunostaining based assay. Format: cell-based. To be noted: Cricetulus griseus. In outline:
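Cerebellar neurons cultured on a CHO-MAG cell monolayer; 24 hr exposure to vehicle or agonist at 1×10^-8 – 1×10^-6 M. Neurite outgrowth read by immunostaining and neurite length quantification; means of 3 independent experiments; Student's t-test, vehicle versus highest dose.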

Data set [5] in a line: Drug uptake in Sprague-Dawley rat brain at 1 to 10 mg/kg, po measured after 8 hrs by LC-MS/MS analysis. Format: ADME, organism-based. Particulars: in vivo. An outline of the steps: (§3)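 Oral dosing to rats; brain tissue and plasma levels compared 8 h after dosing.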
Data set [6] is described as follows: Drug uptake in Sprague-Dawley rat plasma at 1 to 10 mg/kg, po measured after 8 hrs by LC-MS/MS analysis. Particulars: in vivo. Format: ADME, organism-based. An outline of the steps:
as §3

Data set [7] can be described thus: Genotoxicity in Salmonella typhimurium TA100 at 100 uM by Ames test. Format: toxicity. To be noted: salmonella enterica subsp. enterica serovar typhimurium. An outline of the steps:
as §1

A short description of data set [8]: Genotoxicity in Salmonella typhimurium TA1535 at 100 uM by Ames test. Type of data set: toxicity. To be noted: salmonella enterica subsp. enterica serovar typhimurium. An outline of the steps:
as §1

For data set [9], the system named is Salmonella typhimurium. The data set can be described thus: Toxicity in Salmonella typhimurium TA100 at 100 uM. Type of data set: organism-based. Particulars: salmonella enterica subsp. enterica serovar typhimurium. In outline:
(§4)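 Bacterial cytotoxicity testing up to 100 μM.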

Data set [10] relates to Salmonella typhimurium. The data set can be described thus: Toxicity in Salmonella typhimurium TA1535 at 100 uM. Type of data set: organism-based. Particulars: salmonella enterica subsp. enterica serovar typhimurium. In outline: as §4
The subject of data set [11] is Salmonella typhimurium. The data set is described as follows: Toxicity in Salmonella typhimurium TA98 at 100 uM. Format: organism-based. Particulars: salmonella enterica subsp. enterica serovar typhimurium. In outline: as §4
In data set [12] the test system is CHO-K1. The data set is described as follows: Genotoxicity in CHOK1 cells in presence of S9 fraction by micronucleus test. To be noted: chinese hamster. Type of data set: toxicity, cell-based, Cricetulus griseus. In outline:
(§5)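 In vitro micronucleus test in CHO-K1 cells, run both with and without S9.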

In data set [13] the test system is CHO-K1. The data set is described as follows: Genotoxicity in CHOK1 cells in absence of S9 fraction by micronucleus test. Type of data set: toxicity, cell-based, Cricetulus griseus. Particulars: chinese hamster. In outline: as §5
Data set [14] concerns Rattus norvegicus. The data set is described as follows: Neuroprotective activity in avulsed rat model assessed as reduction in number of foot slips in a horizontal ladder by injured forelimb at 3 mg/kg, po administered every other day for 4 weeks. Format: functional, organism-based. An outline of the steps:
as §2

Data set [15] concerns the target T1, Retinoic acid receptor gamma (Mus musculus, UniProt P18911).
T1 sequence (P18911 whole entry): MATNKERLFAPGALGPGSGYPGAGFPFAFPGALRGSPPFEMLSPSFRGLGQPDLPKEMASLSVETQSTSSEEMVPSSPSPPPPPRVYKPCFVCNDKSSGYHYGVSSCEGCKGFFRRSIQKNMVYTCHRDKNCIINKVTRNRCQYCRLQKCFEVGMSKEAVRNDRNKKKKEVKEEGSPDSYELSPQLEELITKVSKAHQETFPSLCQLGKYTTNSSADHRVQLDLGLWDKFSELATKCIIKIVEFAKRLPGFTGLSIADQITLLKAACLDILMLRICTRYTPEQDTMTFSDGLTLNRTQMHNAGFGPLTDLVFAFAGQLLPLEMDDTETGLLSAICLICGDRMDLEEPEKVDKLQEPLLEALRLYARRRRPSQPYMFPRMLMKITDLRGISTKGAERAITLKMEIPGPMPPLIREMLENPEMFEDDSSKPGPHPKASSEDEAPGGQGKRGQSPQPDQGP
The data set is described as follows: Transactivation of GAL4-fused mouse RARgamma-LBD expressed in COS-7 cells after 24 hrs by bright-Glo reagent based assay. Format: cell-based. An outline of the steps:
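Transactivation assays with mouse RAR α, β and γ ligand binding domains; values usually from three separate experiments, with error about 20% of the mean.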

Sequence of Voltage-gated inwardly rectifying potassium channel KCNH2 (Q12809 whole entry): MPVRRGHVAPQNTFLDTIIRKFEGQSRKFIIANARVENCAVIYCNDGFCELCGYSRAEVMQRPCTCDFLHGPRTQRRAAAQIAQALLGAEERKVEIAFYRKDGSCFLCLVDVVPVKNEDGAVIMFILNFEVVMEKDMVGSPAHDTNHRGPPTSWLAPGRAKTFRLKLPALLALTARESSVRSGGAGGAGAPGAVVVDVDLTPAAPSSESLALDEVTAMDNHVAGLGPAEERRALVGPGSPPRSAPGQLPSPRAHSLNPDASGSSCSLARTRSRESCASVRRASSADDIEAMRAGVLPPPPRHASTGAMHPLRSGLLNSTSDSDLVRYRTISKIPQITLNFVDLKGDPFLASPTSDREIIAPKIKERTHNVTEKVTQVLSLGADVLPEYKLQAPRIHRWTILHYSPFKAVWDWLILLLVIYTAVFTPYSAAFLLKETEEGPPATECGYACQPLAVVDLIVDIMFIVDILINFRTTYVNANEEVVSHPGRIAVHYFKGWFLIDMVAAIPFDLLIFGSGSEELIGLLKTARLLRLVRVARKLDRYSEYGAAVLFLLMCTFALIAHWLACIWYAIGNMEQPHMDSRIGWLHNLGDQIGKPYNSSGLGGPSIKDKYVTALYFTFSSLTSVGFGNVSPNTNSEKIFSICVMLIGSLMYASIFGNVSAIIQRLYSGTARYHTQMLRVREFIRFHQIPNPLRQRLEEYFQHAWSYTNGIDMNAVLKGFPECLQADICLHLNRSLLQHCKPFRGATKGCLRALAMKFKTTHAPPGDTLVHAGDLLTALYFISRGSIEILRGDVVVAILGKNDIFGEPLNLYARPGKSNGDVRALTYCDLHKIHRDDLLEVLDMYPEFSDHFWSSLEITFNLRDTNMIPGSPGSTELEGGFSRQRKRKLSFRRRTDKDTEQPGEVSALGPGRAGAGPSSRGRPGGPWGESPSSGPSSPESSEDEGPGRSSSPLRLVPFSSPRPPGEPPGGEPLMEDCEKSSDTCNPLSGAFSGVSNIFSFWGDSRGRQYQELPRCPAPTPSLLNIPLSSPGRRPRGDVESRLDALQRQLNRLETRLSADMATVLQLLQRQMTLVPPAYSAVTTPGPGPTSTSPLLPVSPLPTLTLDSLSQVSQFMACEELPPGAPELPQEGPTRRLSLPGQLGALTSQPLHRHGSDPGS

With `Cc1ccc(C)c2oc(-c3nc(-c4ccc(C(=O)O)cc4)no3)cc12`, in the data set filed under Mus musculus, the Ratio EC50 was determined as 13. Moreover, in data set [1], the Fa was determined as 80%. Moreover, the Activity result with HepG2 was “Non-Toxic”; in data set [3], “Non-Toxic”; in the data set with CHO-MG it was “Dose-dependent effect”; in data set [7] it was “Non-Toxic”; in data set [8] it was “Non-Toxic”; in the data set with Salmonella typhimurium [9] it was “Non-Toxic”. In addition, the Activity result with Salmonella typhimurium [10], in the data set on Salmonella typhimurium [11], with CHO-K1 [12] and with CHO-K1 [13] was “Non-Toxic” each time. Also, the “inhibition (INH)” value in data set [2] is “Not Active”. In addition, the outcome in the data set with Rattus norvegicus [4] and in the data set on Rattus norvegicus [14] was Active. Also, the Drug uptake entry in [5] and in data set [6] was “Active” in each case.
Consider `Cc1ccc(C)c2sc(-c3nc(-c4ccc(C(=O)O)cc4)no3)cc12`, for which, in the data set filed under Mus musculus, the Ratio EC50 amounted to 9.
Same read-out and setting: the result for `Cc1ccc(C)c2oc(-c3nc(-c4ccc(C(=O)O)cc4F)no3)cc12` reads 5.5.
On the same count and under the same terms, the result for `O=C(O)c1ccc(-c2noc(-c3cc4c(C(F)(F)F)ccc(F)c4o3)n2)cc1` reads 7.6.
Usually EC50 stands for the concentration at which the effect is half-maximal. Low readings indicate higher potency in that assay, high ones lower potency in that assay. As for `CCOc1c(Cl)cc(-c2cnc(-c3ccc(C(=O)O)cc3)o2)cc1Cl`, the EC50 in [15] was 45 nM.
For the compound `CC1(C)CCC(C)(C)c2cc(-c3nc(-c4ccc(C(=O)O)cc4)no3)ccc21`, the Ratio EC50 in the data set listed under Mus musculus was 17.
As for `CCOc1c(Cl)cc(-c2csc(-c3ccc(C(=O)O)cc3)n2)cc1Cl`, the midpoint of the response in [15], the EC50, lay at 160 nM.
Take `CCCCOCCOc1nc(-c2ccc(C(=O)O)c(F)c2)sc1C`: the Ratio EC50 in the data set filed under Mus musculus was determined as 5.8.
As for `CCOc1c(Cl)cc(-c2noc(-c3ccc(C(=O)O)cc3)n2)cc1Cl`, a half-maximal effect in data set [15] (EC50) was put at 5.4 nM.
As to `CC(C)(C)c1cc(-c2nc(-c3ccc(C(=O)O)cc3)no2)cc(C(C)(C)C)c1`, the Ratio EC50 in the data set filed under Mus musculus came out at 2.8.
Same read-out and setting: the result for `Cc1ccc(C)c2oc(-c3nc(-c4ccc(C(=O)O)cc4)no3)nc12` reads 10.
Consider `CCOc1c(Cl)cc(C(=O)Nc2ccc(C(=O)O)cc2)cc1Cl`, for which the EC50 in data set [15] stood at 30000 nM.
Consider `Cc1cc(C(=O)O)ccc1-c1noc(-c2cc3c(C)ccc(C)c3o2)n1`, for which the Ratio EC50 in the data set filed under Mus musculus was found to be 13.
As for `CCOc1c(Cl)cc(-c2nnc(-c3ccc(C(=O)O)cc3)o2)cc1Cl`, in data set [15], the response was half-maximal at 150 nM (EC50). This counts as sub-micromolar.
Regarding `Cc1cc(-c2noc(-c3cc4c(C)ccc(C)c4o3)n2)ccc1C(=O)O`, the Ratio EC50 in the data set filed under Mus musculus stood at 6.4.
Still for that read-out and setting: the figure for `Cc1ccc(C)c2oc(-c3nc(-c4ccc(C(=O)O)c(F)c4)no3)cc12` is 7.3.
